Compound activity (PubChem BioAssay)
Dynein transport = dynein cargo transport inhibition; 3617.4 mouse cells, GR-EGFP nuclear translocation imaging; test concentration mostly 20 µM; stimulated with dexamethasone, 1 µM; hits give low values; z-score, hits read low; 0.47% of 220,000 active; AID 1381;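 active = plate z-score of nuclear minus cytoplasmic receptor signal below a set negative limit, without overly bright fluorescence or cell loss, cut at about -3.5 in these data, passing the limit was not always enough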;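 note: z-score of nuclear minus cytoplasmic ring GR-EGFP intensity difference per well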
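Also added: dexamethasone, 1.0 µM final. Medium: tet-free, stripped-serum medium. Detection: fixed, Hoechst-stained cells imaged at 10x for EGFP. Read-out: nuclear-to-cytoplasmic GR-EGFP distribution per well. Times: induction 48 h, compound 1 h, agonist 30 min.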
T cruzi inh = T. cruzi replication inhibition | T. cruzi beta-gal in NIH3T3, luminescence, 90 h | inhibition, % (no concentration beside the values) | 1.4% of 300,000 active | AID 1885;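 active = mean inhibition across valid replicates above about 55%, limit read from the data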;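 note: signal also drops with host cell toxicity which is not excluded here; 0% = plate median of DMSO wells and 100% = zero luminescence signal; higher percent means less beta-gal luminescence so fewer parasites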
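compound dosing = single 50 nL compound addition per well in DMSO | material = NIH/3T3 host cells with β-galactosidase reporter T. cruzi | input = 5,000 host fibroblasts per well | timing = ≥90 h infection period, 3 h prior cell attachment | read-out basis = percent inhibition of parasite-derived β-gal signal | detection = GalScreen β-gal luminescence, detergent lysis, 60 min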
CHOP inhibitor = blocks CHOP induction under ER stress. 3.8% of 220,000 active. inhibition, % at 10 µM. CHO-K1 CHOP-promoter luciferase, tunicamycin-induced, 15-18 h;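 active = compounds that reduced the stress-induced luciferase reporter signal by more than about 70% of percent inhibition, limit read from the data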;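 note: 0% = tunicamycin plus vehicle and 100% = wells without tunicamycin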
XBP1 UPR activ = activators of adaptive arm of unfolded protein response (XBP1); activation, % at 20 µM; CHO-XBP1 luciferase reporter, IRE1-XBP1 UPR activation, luminescence; percent of tunicamycin response, DMSO as zero; AID 463104; 0.33% of 330,000 active;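 active = versus positive control, 20 µM dose yields 30% or more activation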;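 note: 100% = tunicamycin at 10 µg/mL and 0% = DMSO only wells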
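Signal: luciferase luminescence; Assay system: CHO-XBP1 luciferase reporter cells; Amount: one thousand reporter cells per well; Dosing: 20 µM single concentration, DMSO 1%; Benchmarks: high control tunicamycin 10 µg/mL final, low control DMSO vehicle only; Schedule: 6 h compound exposure at 37 °C, 5% CO2; Evaluation: percent activation relative to tunicamycin reference.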
L major viab = reduces viability of Leishmania major promastigotes; 9% of 200,000 active; inhibition, % at 10 µM; AID 1063; resazurin fluorescence viability; in the data active = inhibition above about 50%;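 note: promastigotes grown with compound for 44 hours at 28 °C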
UPR CHOP act = activators of apoptotic arm of unfolded protein response (CHOP); CHO-CHOP luciferase reporter, UPR activation, luminescence; percent of tunicamycin response over DMSO baseline; activation, % at 10 µM; 0.34% of 330,000 active; AID 449763;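 active = at 10 µM dose, activation of 40% or more, normalized to positive control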;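 note: 100% = tunicamycin at 10 µg/mL and 0% = DMSO alone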
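Assay system: CHO-CHOP cells, stable luciferase reporter of PERK-eIF2a-CHOP signalling / Buffer or medium: F12 plus 10% serum / Compound dosing: one dose, 10 µM in 0.5% DMSO / Times: 6 h compound treatment, 37 °C / Technique: luciferase luminescence / Read-out: % reporter activation, DMSO baseline versus tunicamycin full activation / Benchmarks: tunicamycin and DMSO controls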
* marks the source's active call; other numbers are inactive results; . = not tested or not shown. Shown is part of a subset that was picked to be rich in hits.

SMILES | Dynein transport | T cruzi inh | CHOP inhibitor | XBP1 UPR activ | L major viab | UPR CHOP act
COc1cccc2cc(C(C)N(CCCN3CCOCC3)C(=O)Nc3ccccc3)oc12 (stereo not drawn) | -1.48 | 8.6 | -9.1 | 2.6 | 81.7* | -2.9
COc1ccc(C(C)(C)NC(=O)C2CCC(=O)N(CCCN3CCCC3=O)C2)cc1 (stereo not drawn) | . | -3.0 | . | 0.2 | . | 0.4
CCCS(=O)(=O)N1CCN(Cc2ccc(OCc3ccccc3)c(OC)c2)CC1 | 0.0669 | -7.1 | . | -2.6 | 91.2* | -1.5
Cc1ccc(NC(=O)C(=O)c2ccc(C)cc2)cc1 | . | -15.6 | . | -4.4 | . | 3.8
O=C(CNS(=O)(=O)c1ccc(Br)s1)N1CCC(N2CCCCC2)CC1 | -0.669 | . | 20.6 | -3.5 | 78.3* | 0.7
O=C(c1ccccn1)N1CCCC(N2CCN(c3cccc(C(F)(F)F)c3)CC2)C1 (stereo not drawn) | . | 3.9 | . | -2.4 | . | 4.9
Cc1ccc(NC(=O)COC(=O)CC2SC(N3CCCC3)=NC2=O)cc1 (stereo not drawn) | . | . | . | 3.1 | . | 1.0
CCCCCCC1CC(CCC(=O)Nc2ccc([N+](=O)[O-])cc2)C(=O)O1 (stereo not drawn) | -0.697 | 9.9 | 84.3* | -5.5 | -9.8 | 0.6
O=C(COc1ccccc1)Nc1cccc(-c2nc3cc4ccccc4cc3[nH]2)c1 | 1.79 | 20.2 | 70.7* | 19.2 | 32.4 | 11.4
CCOc1ccc(C(=O)/C=C/c2ccc(OC)c(OC)c2)cc1 | -1.87 | -11.4 | -7.6 | 0.3 | 85.6* | 1.6
CCOc1cc(C(N)=O)cc(Br)c1OCc1ccccc1 | 0.168 | 8.6 | 14.4 | 2.8 | 99.9* | 0.7
Cn1c(N)c(C(=O)COC(=O)Cc2ccc(Cl)c(Cl)c2)c(=O)n(C)c1=O | . | . | . | 4.2 | . | 0.9
CN(C)S(=O)(=O)c1ccc(N=Cc2c(C(F)(F)F)[nH]n(C)c2=O)cc1 | -0.584 | -4.5 | 6.6 | 0.7 | -4.8 | -0.1
O=[N+]([O-])c1ccc(CNCc2cc(Cl)ccc2O)cc1 | . | . | . | -0.6 | . | 0.2
CC1(C)OC(=O)C(=Cc2ccc(-c3ccc(Cl)c(C(=O)O)c3)o2)C(=O)O1 | 0.576 | -10.9 | -21.5 | 1.8 | -1.4 | 2.3
Cc1cnc(C(=O)N2CCN(c3ccc(C(F)(F)F)cn3)CC2)cn1 | -1.24 | 7.5 | 6.4 | -1.6 | . | 1.5
CCOc1ccc(-c2cc(CCCC(=O)NCCc3ccccc3)no2)cc1 | -0.841 | 12.4 | 69.1 | 0.9 | -1.1 | -2.2
CC(=O)Nc1ccc(C(=O)Nc2cccc(S(=O)(=O)N(C)c3ccccc3)c2)cc1 | . | . | . | -1.9 | . | -0.3
O=C(CN1CCC(n2nnc3cc(C(F)(F)F)ccc32)CC1)Nc1ccc2c(c1)CCC2 | 1.22 | 48.5 | 78.2* | -4.7 | 49.8 | -2.5
c1ccc(COc2ccc(OCCCN3CCCCC3)cc2)cc1 | 0.622 | -2.4 | 1.4 | -1.8 | 100.2* | 1.8
CCOC(=O)[C@@H]1[C@H]2COc3ccccc3[C@@H]2N2C(=O)N(c3ccc(OC)cc3)C(=O)[C@@]12C | . | -23.3 | . | 0.3 | . | -0.1
CCOc1ccc2nc(NC(=O)Cc3cccs3)sc2c1 | 0.209 | 6.6 | 33.9 | 4.0 | 3.8 | 2.0
O=C(Cn1cnc2cc([N+](=O)[O-])ccc2c1=O)NCc1ccccc1 | 0.0589 | 46.0 | 22.7 | -1.5 | 59.9* | -0.4
CCOC(=O)c1ccc(NC(=O)CSCCC(=O)O)cc1 | 1.4 | -8.4 | -11.9 | -3.2 | -2.3 | 0.2
COC(=O)c1cc(S(=O)(=O)NCc2ccc(Br)cc2)c[nH]1 | . | -8.2 | . | -6.7 | . | 2.4
COc1cc([N+](=O)[O-])ccc1NC(=O)CSc1nc2ccccc2n1-c1ccccc1 | 0.518 | 18.3 | 13.5 | 0.7 | 91.7* | 0.0
Cc1ccc(-n2c(SCC(=O)c3c(N)n(C)c(=O)n(C)c3=O)nc3sc4c(c3c2=O)CCCC4)c(C)c1 | 2.99 | 68.0* | 73.2* | 2.5 | 46.7 | 6.5
Cc1cccc(N2CCN(C(=O)CCC(=O)N3CCOc4ccc(Cl)cc43)CC2C)c1 (stereo not drawn) | . | 5.4 | . | -1.8 | . | 0.8
COc1ccc(CNc2ccc(Br)cc2)cc1 | 0.712 | 38.4 | 42.3 | 2.4 | 98.8* | 6.6
